Bioassay records deposited in PubChem BioAssay by several laboratories.
This is a sample that favours compounds with a hit; in the whole collection about 1.8% have one here.
Platelet DG rel: platelet dense granule release activity | AID 1663 | hit rate 0.22% among 300,000 | inhibition, %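 (compounds screened at 7.5 µM in platelet-rich plasma)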 | human platelet-rich plasma, SFLLRN dense granule ATP release, luminescence;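 active = mean replicate score, as percent of positive control, at or above 50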
FXIIa inh: inhibitors of human coagulation factor XIIa. P00748. purified FXIIa, Boc-QGR-AMC fluorogenic substrate, 2 h. inhibition, % at 5 µM. hit rate 0.3% among 220,000; in the data active = inhibition above about 40%;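 also: 0% = enzyme with no compound and 100% = blank without enzyme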
Wee1 stabilizer: human Wee1 degradation inhibition, primary screen. P30291. HeLa Luc-Wee1K328M stability, luciferase luminescence; 100% = proteasome inhibitor MG132 effect. reporter increase, % at 5 µM. hit rate 1.2% among 220,000;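 active = activation above the mean of all tested compounds plus 3 SD, set per screening run, cut at about 8.8% in these data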;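 also: cells exposed to compound for 20 h before luminescence read; 0% = DMSO alone and 100% = MG132 at 30 µM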
FXIa inh: inhibitors of human coagulation factor XIa; hit rate 0.14% among 220,000; purified FXIa, Boc-Glu-Ala-Arg-AMC fluorogenic substrate; AID 798; P03951; inhibition, % at 5 µM;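 active = inhibition of at least 40%; inactive = inhibition below 40%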;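 also: fluorescence of freed AMC excited at 355 nm; 0% = enzyme without compound and 100% = no enzyme blank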
Target sequence (P03951 19-387 limits assumed): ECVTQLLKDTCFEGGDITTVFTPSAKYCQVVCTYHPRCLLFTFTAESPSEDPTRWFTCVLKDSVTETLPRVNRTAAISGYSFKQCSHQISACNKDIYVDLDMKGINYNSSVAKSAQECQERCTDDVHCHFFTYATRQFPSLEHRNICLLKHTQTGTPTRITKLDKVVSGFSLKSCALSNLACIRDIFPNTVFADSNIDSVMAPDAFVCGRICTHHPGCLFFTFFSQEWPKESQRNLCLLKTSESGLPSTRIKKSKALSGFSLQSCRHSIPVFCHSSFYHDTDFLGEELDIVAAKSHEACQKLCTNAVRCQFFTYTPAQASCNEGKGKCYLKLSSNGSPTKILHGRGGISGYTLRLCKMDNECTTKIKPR
Target sequence (P03951 388-625 limits assumed): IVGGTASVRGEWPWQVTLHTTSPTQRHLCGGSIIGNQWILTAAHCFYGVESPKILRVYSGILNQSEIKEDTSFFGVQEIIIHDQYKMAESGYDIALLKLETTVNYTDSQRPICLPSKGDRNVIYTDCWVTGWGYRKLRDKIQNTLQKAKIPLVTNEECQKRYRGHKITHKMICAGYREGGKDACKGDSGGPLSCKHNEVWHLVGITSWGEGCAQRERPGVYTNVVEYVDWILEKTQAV
thrombin 1536: inhibitors of human thrombin. P00734. alpha-thrombin, Boc-VPR-AMC fluorogenic substrate cleavage. inhibition, % at 5 µM. hit rate 0.26% among 220,000. AID 1046;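 active = inhibition at or above 40%; inactive = inhibition below 40%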;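 also: 0% = enzyme with no compound and 100% = wells without enzyme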
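Material: human alpha-thrombin protein; Also added: Boc-VPR-AMC substrate, 15 µM final; Timing: enzyme reaction carried out at room temperature; Signal: fluorescence, ex 355 nm, em 460 nm; Measure: % inhibition of thrombin; Controls: enzyme without compound as high, wells lacking enzyme as low.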
hK5 inh: inhibitors of human kallikrein 5; Q9Y337; recombinant hK5, fluorogenic AMC substrate cleavage; inhibition, % at 5 µM; hit rate 0.59% among 210,000;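 active = inhibition of 40% or more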;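 also: 0% = enzyme controls without compound and 100% = no-enzyme blanks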
The depositor's hits bear a star.

CCN1CC(CN(C)Cc2cn(-c3cccc(C)c3)nc2-c2cccc(F)c2)CC1=O (stereo not drawn) was read as Platelet DG rel 8, FXIIa inh 6, Wee1 stabilizer 3, FXIa inh -3 and thrombin 1536 -8.
Screening COc1ccc(NC(=O)c2ccc(C)o2)c([N+](=O)[O-])c1 returned Platelet DG rel 5, FXIIa inh 5, Wee1 stabilizer -1, FXIa inh -1, thrombin 1536 -4 and hK5 inh -14.
`CCN1C(=O)c2cccc3c(NC(=O)c4ccc(S(=O)(=O)N5CCOCC5)cc4)ccc1c23` gave Platelet DG rel -3, FXIIa inh 15, Wee1 stabilizer 1, FXIa inh 2, thrombin 1536 4 and hK5 inh -10.
Screening COc1ccc(-c2cc3c(nn2)-c2ccccc2C3=O)cc1 returned Platelet DG rel 55*, FXIIa inh 13, Wee1 stabilizer 3, FXIa inh 1, thrombin 1536 -9 and hK5 inh -5.
`Cc1c(C(=O)Nc2cccc([N+](=O)[O-])c2)csc1-c1ccccc1` gave Platelet DG rel 8, FXIIa inh 10, Wee1 stabilizer 10*, FXIa inh 4, thrombin 1536 -2 and hK5 inh 0.
`O=C(Nc1nc2ccccc2[nH]1)c1ccccc1F` gave Platelet DG rel 87*, FXIIa inh 7, Wee1 stabilizer -6, FXIa inh -5, thrombin 1536 -8 and hK5 inh -12.
For Cc1ccc(S(=O)(=O)N2CCN(C(=O)CSc3ncn[nH]3)CC2)c(C)c1 the results were Platelet DG rel -3.
For C/C(=N\NC(=S)NCc1ccccc1)c1ccc(C#N)cc1 the results were Platelet DG rel 3, FXIIa inh 32, Wee1 stabilizer 1, FXIa inh 24, thrombin 1536 17 and hK5 inh 54*.
CC12COC3(C(=O)Nc4ccc5ccccc5c4)CC1CCC32C (stereo not drawn) was read as Platelet DG rel -5, Wee1 stabilizer 9.3*, FXIa inh -3, thrombin 1536 -6 and hK5 inh -2.
`COc1cccc(CNC(=O)c2cccc(S(=O)(=O)N3CCN(C)CC3)c2)c1` gave Platelet DG rel 10.
`Cc1c(Cl)cnc(NC(=O)CSc2nncs2)c1Cl` gave Platelet DG rel -2, FXIIa inh 10, Wee1 stabilizer 4, FXIa inh 8, thrombin 1536 -5 and hK5 inh -25.
Screening COc1ccc(NC(=O)c2cccc(S(=O)(=O)Nc3ccc(Br)cc3)c2)cn1 returned Platelet DG rel 23, FXIIa inh 16, Wee1 stabilizer 0, FXIa inh 22, thrombin 1536 28 and hK5 inh 40*.
CC(C)c1csc(CN2CCCC(CCC(=O)NCc3ccccc3F)C2)n1 (stereo not drawn) was read as Platelet DG rel 3, FXIIa inh 28, Wee1 stabilizer 2, FXIa inh 50*, thrombin 1536 5 and hK5 inh 27.
`O=C(Cc1ccsc1)NNC(=O)c1ccccc1Cl` gave Platelet DG rel -3.
O=C(NN=C1CCCCCC1)c1cn(-c2ccccc2)nc1-c1ccccc1 was read as Platelet DG rel -1, FXIIa inh 16, Wee1 stabilizer 1, FXIa inh 14, thrombin 1536 100* and hK5 inh 28.
CCOC(=O)C1CCN(C(=O)CCc2nnc3ccc(NCc4ccco4)nn23)CC1 was read as Platelet DG rel 70*.
Screening CC(=O)n1nc(-c2cccnc2)nc1NCc1cccs1 returned Platelet DG rel -2, FXIIa inh 8, Wee1 stabilizer 0, FXIa inh 1 and hK5 inh 2.
For CC(C)CN1CCN(Cc2ccc(Oc3ncccn3)cc2)CC1CCO (stereo not drawn) the results were Platelet DG rel -6, FXIIa inh 8, Wee1 stabilizer -4, FXIa inh 4, thrombin 1536 0 and hK5 inh 1.
CC(NC(=O)C(C)N1c2cccc3cccc(c23)S1(=O)=O)c1ccccc1 (stereo not drawn) was read as Platelet DG rel -1.
Screening COCCNC(=O)C(c1ccc(C)o1)N(C(=O)c1snc(C(N)=O)c1N)c1ccc(C)c(C)c1 (stereo not drawn) returned Platelet DG rel 12, FXIIa inh 26, Wee1 stabilizer -1, FXIa inh 12, thrombin 1536 20 and hK5 inh 44*.
